Test results taken from ChEMBL document CHEMBL3992558, “Benzimidazole inhibitors from the Niclosamide chemotype inhibit Wnt/β-catenin signaling with selectivity over effects on ATP homeostasis” (Bioorg Med Chem, 2017).
Activity calls are given as the source filed them. The calls are words filed in the database; no cut-off is given here.

Key:
[1] = (§1) Inhibition of Wnt/beta-catenin signaling (unknown origin) expressed in HEK293 cells assessed as inhibition of Wnt3A-stimulated beta-catenin response transcription after 6 hrs by TOPflash dual luciferase reporter gene assay; type: cell-based; settings: Homo sapiens, HEK293, 6 h
Outline: (§2)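 HEK293 cells stably carrying p8xTOPFlash and Renilla pRL-TK were seeded at confluency and given Wnt-3A conditioned medium (from L Wnt-3A cells) containing compound, 0.04–10 μM, or DMSO for 6 h. Lysates were read by dual-luciferase assay. The DMSO/Wnt3A signal was set as 100%, and curves were fit (mean ± SEM, n ≥ 3). Percent inhibition at 10 μM was reported where no IC50 could be fitted.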

HCT-116 [2] = assay: Effect on ATP homeostasis in human HCT116 cells assessed as reduction in ATP level at 0.5 to 2 uM after 3 hrs in glucose supplemented media by ATP bioluminescent assay; type: ADME, cell-based; settings: hct-116, 3 h
Outline: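 HCT-116 cells attached overnight on poly-D-lysine plates, then treated 3 h at 37°C in DMEM with 2mM sodium pyruvate, 2mM L-glutamine and 5mM glucose (0.1% final DMSO). ATP was read by luciferase bioluminescence after lysis with Somatic Cell ATP Releasing Reagent, normalized to DMSO control.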

Homo sapiens [3] = species: Homo sapiens; assay: Inhibition of Wnt/beta-catenin signaling in human U2OS cells expressing GFP-fused Fzd1 assessed as GFP-Fzd1 internalization by measuring number of punctate formed at 12.5 uM after 6 hrs by confocal microscopic method; type: cell-based
Outline: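 U2OS cells stably expressing Frizzled1-GFP were plated in confocal dishes for 24 h, then treated with 12.5 μM compound in DMSO or DMSO for 6 h at 37°C and fixed in 4% paraformaldehyde. Confocal images (488-nm excitation) were read twice, blinded, and punctate was scored versus control on a 0–5 scale (0, 1, 3, 5).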

Homo sapiens [4] = species: Homo sapiens; assay: Inhibition of Wnt/beta-catenin signaling (unknown origin) expressed in HEK293 cells assessed as inhibition of Wnt3A-stimulated beta-catenin response transcription at 10 uM after 6 hrs by TOPflash dual luciferase reporter gene assay relative to control; type: cell-based; outline: as §2
Homo sapiens [5] = species: Homo sapiens; assay: Inhibition of Wnt/beta-catenin signaling in human HCT116 cells assessed as downregulation of survivin protein expression at 5 uM after 18 hrs by Western blot method; type: cell-based
Outline: (§3)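 HCT-116 (McCoy's 5A) or SW480 (MEM) cells, each with 10% FBS, were grown 48 h on poly-D-lysine-coated wells to 60–80% confluency. Fresh medium with compound or DMSO (0.1% final) was added for 18 h. Cytosolic fractions (β-catenin, Axin2) were isolated with hypotonic buffer, or whole cells were lysed in Laemmli buffer (c-Myc, Cyclin D1, Survivin). Immunoblots used β-actin as loading control.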

Homo sapiens [6] = species: Homo sapiens; assay: as §1; type: cell-based; outline: as §2
Homo sapiens [7] = species: Homo sapiens; assay: Inhibition of Wnt/beta-catenin signaling in human SW480 cells assessed as downregulation of cytosolic beta-catenin protein expression at 5 uM after 18 hrs by Western blot method; type: cell-based; outline: as §3
Homo sapiens [8] = species: Homo sapiens; assay: Inhibition of Wnt/beta-catenin signaling in human HCT116 cells assessed as downregulation of c-Myc protein expression at 5 uM after 18 hrs by Western blot method; type: cell-based; outline: as §3
HCT-116 [9] = assay: Effect on ATP homeostasis in human HCT116 cells assessed as reduction in ATP level at 0.16 uM after 3 hrs in absence of glucose by ATP bioluminescent assay; type: ADME, cell-based; design: scale not given: the % may be the effect or the level left; settings: hct-116, 3 h
Homo sapiens [10] = species: Homo sapiens; assay: Inhibition of Wnt/beta-catenin signaling in human SW480 cells assessed as downregulation of Cyclin D1 protein expression at 5 uM after 18 hrs by Western blot method; type: cell-based; outline: as §3
Homo sapiens [11] = species: Homo sapiens; assay: Inhibition of Wnt/beta-catenin signaling in human HCT116 cells assessed as downregulation of cytosolic beta-catenin protein expression at 5 uM after 18 hrs by Western blot method; type: cell-based; outline: as §3
Homo sapiens [12] = species: Homo sapiens; assay: Inhibition of Wnt/beta-catenin signaling (unknown origin) expressed in HEK293 cells assessed as inhibition of Wnt3A-stimulated beta-catenin response transcription at 0.16 uM after 6 hrs by TOPflash dual luciferase reporter gene assay relative to control; type: cell-based
Outline: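 TOPFlash/Renilla stable HEK293 cells were split from the same batch as parallel ATP assay plates, attached overnight, then treated 6 h with compound in Wnt-3A conditioned medium. Dual-luciferase read-out was taken relative to the DMSO control. Three separate experiments used different cell batches.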

Homo sapiens [13] = species: Homo sapiens; assay: Inhibition of Wnt/beta-catenin signaling in human SW480 cells assessed as downregulation of survivin protein expression at 5 uM after 18 hrs by Western blot method; type: cell-based; outline: as §3
HEK293 (Homo sapiens) = assay: Effect on ATP homeostasis in human HEK293 cells assessed as reduction in ATP level after 3 hrs in absence of glucose by ATP bioluminescent assay; settings: HEK293, 3 h
Homo sapiens [14] = species: Homo sapiens; assay: Inhibition of Wnt/beta-catenin signaling in human SW480 cells assessed as downregulation of cytosolic Axin2 protein expression at 5 uM after 18 hrs by Western blot method; type: cell-based; outline: as §3
Homo sapiens [15] = species: Homo sapiens; assay: Inhibition of Wnt/beta-catenin signaling in human HCT116 cells assessed as downregulation of Cyclin D1 protein expression at 5 uM after 18 hrs by Western blot method; type: cell-based; outline: as §3
Homo sapiens [16] = species: Homo sapiens; assay: Inhibition of Wnt/beta-catenin signaling in human HCT116 cells assessed as downregulation of cytosolic Axin2 protein expression at 5 uM after 18 hrs by Western blot method; type: cell-based; outline: as §3
Homo sapiens [17] = species: Homo sapiens; assay: Inhibition of Wnt/beta-catenin signaling in human SW480 cells assessed as downregulation of c-Myc protein expression at 5 uM after 18 hrs by Western blot method; type: cell-based; outline: as §3
HCT-116 [18] = assay: Effect on ATP homeostasis in human HCT116 cells assessed as reduction in ATP level after 3 hrs in absence of glucose by ATP bioluminescent assay; type: ADME, cell-based; settings: for IC50: Homo sapiens, HCT-116, 3 h; for Activity: human, hct-116, 3 h
Outline: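 HCT-116 cells attached overnight on poly-D-lysine plates in McCoy's 5A/10% FBS, then switched to glucose-free DMEM with 2mM sodium pyruvate and 2mM L-glutamine containing compound (0.1% final DMSO). After 3 h at 37°C, 5% CO2, cells were lysed in Somatic Cell ATP Releasing Reagent and ATP was read by luciferase bioluminescence, normalized to DMSO control.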

HCT-116 [19] = assay: Effect on ATP homeostasis in human HCT116 cells assessed as reduction in ATP level at 2 uM after 3 hrs in glucose supplemented media by ATP bioluminescent assay; settings: hct-116, 3 h
Homo sapiens [20] = species: Homo sapiens; assay: Inhibition of Wnt/beta-catenin signaling (unknown origin) expressed in HEK293 cells assessed as inhibition of Wnt3A-stimulated beta-catenin response transcription at 0.31 uM after 6 hrs by TOPflash dual luciferase reporter gene assay relative to control; type: cell-based
Outline: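 HEK293 cells stably carrying p8xTOPFlash and a Renilla luciferase control (pRL-TK), grown in MEM with 10% FBS and 1ug/mL puromycin. Cells were seeded at confluence, then given Wnt-3A conditioned medium (from L Wnt-3A cells) with compound (0.04 to 10μM) or DMSO for 6 h. Lysates were read by dual luciferase, with the Wnt3A + DMSO signal set as 100%.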

Cc1ccc(O)c(-c2nc3cc([N+](=O)[O-])ccc3[nH]2)c1
IC50 [1]: 1690 nM
Activity (HCT-116 [2]): Non-Toxic
Activity (Homo sapiens [3]): 0

O=[N+]([O-])c1ccc2nc(-c3ccccc3O)[nH]c2c1
IC50 [1]: 4440 nM
Activity (Homo sapiens [3]): 0

Cc1ccc(S(=O)(=O)Nc2ccc(Cl)cc2-c2nc3cc([N+](=O)[O-])ccc3[nH]2)cc1
inhibition (Homo sapiens [4]): 48%
Activity (Homo sapiens [3]): 0

O=C(Nc1ccc([N+](=O)[O-])cc1Cl)c1cc(Cl)ccc1O [NICLOSAMIDE]
inhibition (Homo sapiens [5]): Active
inhibition (Homo sapiens [6]): Dose-dependent effect
IC50 [1]: 120 to 280 nM
inhibition (Homo sapiens [7]): Active
inhibition (Homo sapiens [8]): Active
Activity (HCT-116 [9]): > 80%
inhibition (Homo sapiens [10]): Active
Activity (HCT-116 [2]): Toxic
inhibition (Homo sapiens [11]): Active
inhibition (Homo sapiens [12]): 40 to 50%
inhibition (Homo sapiens [13]): Active
EC50 (HEK293 (Homo sapiens)): 56 nM
inhibition (Homo sapiens [14]): Active
Activity (Homo sapiens [3]): 5
inhibition (Homo sapiens [15]): Active
inhibition (Homo sapiens [16]): Active
inhibition (Homo sapiens [17]): Active
IC50 (HCT-116 [18]): 250 nM
Activity (HCT-116 [18]): Dose-dependent effect

COc1ccc2[nH]c(-c3cc(Cl)ccc3O)nc2c1
IC50 [1]: 1270 nM
Activity (Homo sapiens [3]): 0

O=S(=O)(Nc1ccccc1-c1nc2cc(C(F)(F)F)ccc2[nH]1)c1c(F)cccc1F
inhibition (Homo sapiens [4]): 8%
Activity (Homo sapiens [3]): 0

N#CC(C#N)=NNc1ccc(OC(F)(F)F)cc1
Activity (HCT-116 [19]): Toxic

Cc1ccc(S(=O)(=O)Nc2ccccc2-c2nc3cc([N+](=O)[O-])ccc3[nH]2)cc1
inhibition (Homo sapiens [4]): 53%
Activity (Homo sapiens [3]): 0

Oc1ccc(Cl)cc1-c1nc2cc(C(F)(F)F)ccc2[nH]1
inhibition (Homo sapiens [5]): Active
inhibition (Homo sapiens [6]): Dose-dependent effect
IC50 [1]: 230 to 270 nM
inhibition (Homo sapiens [7]): Active
inhibition (Homo sapiens [8]): Active
Activity (HCT-116 [9]): Non-Toxic
inhibition (Homo sapiens [10]): Active
Activity (HCT-116 [2]): Non-Toxic
inhibition (Homo sapiens [11]): Active
inhibition (Homo sapiens [12]): 40 to 50%
inhibition (Homo sapiens [13]): Active
EC50 (HEK293 (Homo sapiens)): ≥ 5000 nM
inhibition (Homo sapiens [14]): Active
Activity (Homo sapiens [3]): 3
inhibition (Homo sapiens [15]): Active
inhibition (Homo sapiens [16]): Active
inhibition (Homo sapiens [17]): Active
Activity (HCT-116 [18]): Dose-dependent effect

Cc1ccc(S(=O)(=O)Nc2ccc(Cl)cc2C(=O)Nc2ccc([N+](=O)[O-])cc2Cl)cc1
IC50 [1]: 1500 nM
Activity (Homo sapiens [3]): 3
IC50 (HCT-116 [18]): < 250 nM

Cc1ccc(S(=O)(=O)Nc2ccc(Cl)cc2-c2nc3cc(C(F)(F)F)ccc3[nH]2)cc1
IC50 [1]: 3200 nM
Activity (Homo sapiens [3]): 0

CC[C@H]1/C=C/C=C/C[C@@H](C)[C@H](O)[C@@](C)(O)C(=O)[C@@H](C)[C@H](O)[C@@H](C)C(=O)[C@@H](C)[C@H](O)[C@@H](C)/C=C/C(=O)O[C@@H]2[C@H](C)[C@H](CC1)O[C@]1(CC[C@H](C)[C@H](C[C@@H](C)O)O1)[C@H]2C [OLIGOMYCIN]
Activity (HCT-116 [19]): Toxic

O=[N+]([O-])c1ccc2nc(-c3cc(Cl)ccc3O)[nH]c2c1
inhibition (Homo sapiens [5]): Active
inhibition (Homo sapiens [6]): Dose-dependent effect
IC50 [1]: 360 to 480 nM
inhibition (Homo sapiens [7]): Active
inhibition (Homo sapiens [8]): Active
inhibition (Homo sapiens [10]): Active
inhibition (Homo sapiens [11]): Active
inhibition (Homo sapiens [13]): Active
EC50 (HEK293 (Homo sapiens)): 2900 nM
inhibition (Homo sapiens [14]): Active
Activity (Homo sapiens [3]): 3
inhibition (Homo sapiens [15]): Active
inhibition (Homo sapiens [16]): Active
inhibition (Homo sapiens [17]): Active
inhibition (Homo sapiens [20]): 40%

CCCCCC[C@H]1C(=O)O[C@H](C)[C@H](NC(=O)c2cccc(NC=O)c2O)C(=O)O[C@@H](C)[C@@H]1OC(=O)CC(C)C [ANTIMYCIN A]
Activity (HCT-116 [19]): Toxic

Oc1ccc(Cl)cc1-c1nc2ccccc2[nH]1
IC50 [1]: 2670 nM
Activity (Homo sapiens [3]): 0

COc1ccc(O)c(-c2nc3cc([N+](=O)[O-])ccc3[nH]2)c1
IC50 [1]: 4190 nM
Activity (Homo sapiens [3]): 0

Cc1ccc(S(=O)(=O)Nc2ccccc2-c2nc3cc(C(F)(F)F)ccc3[nH]2)cc1
inhibition (Homo sapiens [4]): 57%
Activity (Homo sapiens [3]): 0

Oc1ccc(Cl)cc1-c1nc2cc(F)ccc2[nH]1
IC50 [1]: 7650 nM
Activity (Homo sapiens [3]): 0

O=[N+]([O-])c1ccc2[nH]c(-c3ccccc3NS(=O)(=O)c3c(F)cccc3F)nc2c1
inhibition (Homo sapiens [4]): 15%
Activity (Homo sapiens [3]): 0

O=[N+]([O-])c1ccc2nc(-c3cc(Cl)cc(Cl)c3O)[nH]c2c1
IC50 [1]: 1540 nM
Activity (HCT-116 [2]): Toxic
Activity (Homo sapiens [3]): 2
IC50 (HCT-116 [18]): < 250 nM

CS(=O)(=O)Nc1ccccc1-c1nc2cc([N+](=O)[O-])ccc2[nH]1
inhibition (Homo sapiens [4]): 50%
Activity (Homo sapiens [3]): 0

CS(=O)(=O)Nc1ccccc1-c1nc2cc(C(F)(F)F)ccc2[nH]1
inhibition (Homo sapiens [4]): 74%
Activity (Homo sapiens [3]): 0
